Measurements reported in publication PMC6633905 (Molecular pharmaceutics, 2018).

Tests used:
human DP1 receptors = target: T1, human DP1 receptors (Homo sapiens, UniProt Q13258); assay: cAMP TR-FRET counter screen in C6-glioma cells, DP1; format: cell-based; details: read-out: DP1 KB; Schild KB; C6-glioma cells overexpressing DP1; agonist BW245C
T1 sequence (Q13258 1-359): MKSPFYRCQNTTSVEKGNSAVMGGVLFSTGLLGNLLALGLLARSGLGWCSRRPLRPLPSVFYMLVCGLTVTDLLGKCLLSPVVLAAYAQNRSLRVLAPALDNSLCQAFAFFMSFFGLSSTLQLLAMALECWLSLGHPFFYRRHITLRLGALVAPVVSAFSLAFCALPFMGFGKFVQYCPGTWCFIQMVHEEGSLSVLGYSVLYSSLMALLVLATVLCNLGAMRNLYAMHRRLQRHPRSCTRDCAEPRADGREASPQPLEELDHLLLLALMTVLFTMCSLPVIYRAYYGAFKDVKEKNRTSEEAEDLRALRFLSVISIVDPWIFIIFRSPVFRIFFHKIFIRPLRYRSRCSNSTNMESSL
In short: (§1)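 Rat C6 glioma cells stably expressing the human receptor, seeded 4,000/well overnight; 0.5 h in HBSS with 20 μM rolipram at room temperature; test compound for 10 or 50 min, then rising agonist concentrations for 40 min. Lysis, cAMP-d2/anti-cAMP-Cryptate TR-FRET (F665/F590).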

human IP receptors = human IP receptors (Homo sapiens, UniProt P43119); assay: cAMP TR-FRET counter screen in C6-glioma cells, IP; format: cell-based; details: read-out: IP KB; Schild KB; C6-glioma cells overexpressing IP; agonist iloprost
human IP receptors, sequence (P43119 whole entry): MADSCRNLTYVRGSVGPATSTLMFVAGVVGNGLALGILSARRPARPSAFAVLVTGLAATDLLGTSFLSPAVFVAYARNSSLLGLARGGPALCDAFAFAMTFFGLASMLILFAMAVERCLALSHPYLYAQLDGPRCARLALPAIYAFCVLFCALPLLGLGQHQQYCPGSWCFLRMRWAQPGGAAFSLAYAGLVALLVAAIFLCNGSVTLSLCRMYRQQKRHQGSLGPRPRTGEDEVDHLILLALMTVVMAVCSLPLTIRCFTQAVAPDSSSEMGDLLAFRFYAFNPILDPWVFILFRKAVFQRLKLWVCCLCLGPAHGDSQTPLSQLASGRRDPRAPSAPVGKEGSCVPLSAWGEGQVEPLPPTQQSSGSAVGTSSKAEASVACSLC
In short: as §1

SMILES: COc1ccc2cc(OCC3(C(=O)O)CN(C(=O)c4ccc(F)cc4)C3)ccc2c1 [PF-04418948]
- Kb (human DP1 receptors): 48.3 µM
- Kb (human IP receptors): 1.7 µM
